Active and inactive are the calls of the source. The rule behind the calls is not given here.
What was measured:
Heparin [1] = assay: Inhibition of heparin (unknown origin) assessed as reversal of heparin reduced FXa protease activity by measuring Z-D-LGR-N(Me)ANBA peptide substrate at 1 uM hydrolysis after 30 mins; conditions: Homo sapiens
Method in brief: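 Human antithrombin III (0.02 IU/mL) and factor Xa (0.085 μg/mL) combined with heparin (0.1 IU/mL) and ligand (1 μM), then chromogenic substrate added (485 μM) with 4-nitroaniline as internal standard, shaken at 25 °C. Aliquots acid-quenched and analysed by HPLC at 405 nm; percent hydrolysis taken from normalized cleaved-peptide area, with no-heparin as maximal activity and heparin-only as maximal inhibition.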

Heparin [2] = assay: Binding affinity to heparin (unknown origin) assessed as apparent dissociation constant by SPR assay; parameters: species or system Homo sapiens; conditions: read-out: Kd(app)
Method in brief: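 Heparin-functionalized chip: biotin sensor chip loaded with streptavidin (50 μg/mL), then biotin-heparin (50 μg/mL). Ligands injected at 40 μL/min, 25 °C, in 25 mM Tris pH 7.5; surface regenerated with 10 mM HCl. Three independent runs at three ligand concentrations globally fitted to a 1:1 two-state (conformational change) model to give on/off rates and KDapp.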

Heparin [3] = assay: Reversal of heparin mediated anticoagulant activity in mouse blood after 15 mins; conditions: dose 90-250 µM
Method in brief: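 Freshly drawn, untreated mouse blood split into 300 μL aliquots, given heparin (130 μM, per disaccharide repeat unit) plus ligand at various concentrations; after 15 min, clotting judged by inverting the tubes and photographing.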

Heparin [4] = assay: Reversal of heparin mediated anticoagulant activity in heparinized CD-1 mouse at 2.2 to 4.4 mg/kg, iv after 10 mins by tail transection assay; assay type: organism-based; conditions: dose 2.2-4.4 mg/kg
Method in brief: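 Eight-week-old male CD-1 mice anaesthetised with xylazine/ketamine, then given iv heparin (100 IU/kg) followed by ligand at 2.2 or 4.4 mg/kg; saline, heparin-only and ligand-only (4.4 mg/kg, n = 3) controls. Tails cut 5 mm from tip 5 min after injection and bled 10 min into 1 mL saline at 37 °C; blood volume from absorbance at 414 nm against a standard curve. ANOVA.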

A549 = assay: Cytotoxicity against human A549 cells assessed as reduction in cell viability at 25 to 50 uM incubated for 1 hr by MTT assay; assay type: functional, cell-based; conditions: dose 25-50 µM
Method in brief: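 A549 cells grown in DMEM with 10% FCS, 2 mM glutamine and antibiotics at 37 °C, 5% CO2; seeded at 7000 cells/well, exposed to compound in medium 24 h later for 1 h, then MTT (0.5 mg/mL) for 2 h, formazan dissolved in DMSO, absorbance read at 570 nm. Viability as percent of untreated cells; three independent experiments.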

Heparin [5] = assay: Binding affinity to heparin (unknown origin) assessed as apparent dissociation constant by fluorescence emission titration method; parameters: species or system Homo sapiens; conditions: read-out: Kd(app)
Method in brief: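 Binder at 10 μM in 1 mM Bis-Tris pH 7.5, excited at 280 nm; heparin stock (18 IU/mL) added in small portions with emission spectrum recorded after each addition. Full spectra globally fitted by nonlinear regression to a binding model of 1:1, 1:2 and 2:1 ligand–heparin disaccharide complexes to estimate equilibrium constants and apparent KD.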

Heparin [6] = assay: Binding affinity to heparin (unknown origin) assessed as apparent dissociation constant by ITC assay; parameters: species or system Homo sapiens; conditions: read-out: Kd(app)

SMILES	inhibition (Heparin [1])	Kd (Heparin [2]) [nM]	also measured
Oc1c(CNCCCNCCCCNCCCNCc2ccc3ccccc3c2O)ccc2ccccc12	Active		
Oc1ccc2ccccc2c1CNCCCNCCCCNCCCNCc1c(O)ccc2ccccc12	Active	797	Activity (Heparin [3]): Dose-Dependent Effect; Activity (Heparin [4]): Active; Activity (A549): inactive
Oc1ccccc1CNCCCNCCCCNCCCNCc1ccc2c(c1)Cc1ccccc1-2	Active	567	Kd (Heparin [5]): 500 nM; Activity (Heparin [3]): Dose-Dependent Effect; Activity (Heparin [4]): Active; Activity (A549): inactive
Oc1ccccc1CNCCCNCCCCNCCCNCc1cccc2ccccc12		1890	Kd (Heparin [6]): 1300 nM
COc1ccccc1CNCCCNCCCCNCCCNCc1ccccc1OC		33700	
Oc1ccccc1CNCCCNCCCCNCCCNCc1c(O)ccc2ccccc12		2620	
N=C(N)NCCC[C@H](N)C(=O)NCCCN1CCN(CCCNC(=O)[C@@H](N)CCCNC(=N)N)CC1 [CIRAPARANTAG]	Active	1530	
Oc1ccccc1CNCCCNCCCCNCCCNCc1ccc2ccccc2c1O	Active	1860	
Oc1ccccc1CNCCCNCCCCNCCCNCc1ccccc1O		21500	Kd (Heparin [6]): 22500 nM
